ChEMBL document CHEMBL4304751, “Discovery of Novel Pyrido-pyridazinone Derivatives as FER Tyrosine Kinase Inhibitors with Antitumor Activity” (ACS Med Chem Lett, 2019)
Values after ≈ are worked out from the molar mass of the structure shown.

How the values were obtained:
[1] = target: T1, Tyrosine-protein kinase Fer (Homo sapiens, UniProt P16591); assay: Inhibition of recombinant N-terminal His-tagged human FER (SH2 domain to C-terminal) expressed in Escherichia coli assessed as decrease in FL-Peptide22 substrate phosphorylation incubated for 90 mins
Target sequence in this assay (P16591 whole entry, the tested form may be a part): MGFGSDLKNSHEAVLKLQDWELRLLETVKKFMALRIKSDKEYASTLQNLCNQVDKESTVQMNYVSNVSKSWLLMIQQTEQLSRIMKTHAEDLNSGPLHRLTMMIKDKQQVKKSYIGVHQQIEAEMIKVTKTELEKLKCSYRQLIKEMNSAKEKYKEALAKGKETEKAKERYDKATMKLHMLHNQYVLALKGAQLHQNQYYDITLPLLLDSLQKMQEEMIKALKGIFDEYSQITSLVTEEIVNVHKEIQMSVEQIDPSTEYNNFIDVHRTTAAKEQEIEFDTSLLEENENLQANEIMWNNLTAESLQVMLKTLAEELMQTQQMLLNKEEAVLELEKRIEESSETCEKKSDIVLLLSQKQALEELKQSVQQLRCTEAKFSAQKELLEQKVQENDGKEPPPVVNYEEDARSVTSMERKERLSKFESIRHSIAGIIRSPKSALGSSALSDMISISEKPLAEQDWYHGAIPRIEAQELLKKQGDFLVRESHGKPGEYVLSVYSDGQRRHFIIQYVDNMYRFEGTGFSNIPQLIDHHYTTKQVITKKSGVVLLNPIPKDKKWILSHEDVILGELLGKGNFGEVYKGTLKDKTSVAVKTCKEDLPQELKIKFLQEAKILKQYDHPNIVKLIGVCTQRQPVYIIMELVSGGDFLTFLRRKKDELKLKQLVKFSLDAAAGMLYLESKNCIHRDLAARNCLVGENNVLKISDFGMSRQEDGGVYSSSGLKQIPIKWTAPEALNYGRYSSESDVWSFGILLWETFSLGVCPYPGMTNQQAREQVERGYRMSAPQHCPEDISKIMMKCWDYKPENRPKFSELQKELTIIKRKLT

[2] = Growth inhibition of mouse mock transfected BA/F3 cells assessed as decrease in cell viability after 3 days by luminescence based CellTiter-Glo assay; set-up: species or system BaF3
Method in brief: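 Ba/F3 growth inhibition run as quadruplicate experiments. GI50 fitted with 95% confidence intervals.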

[3] = target: CDK2/Cyclin A2 (Homo sapiens) (UniProt P24941+P20248); assay: Inhibition of recombinant human full length N-terminal GST-tagged CDK2 (1 to 298 residues)/GST-tagged CyclinA2 (1 to 432 residues) expressed in baculovirus expression system assessed as decrease in fluorescence labelled modified histone H1 phosphorylation at 200 nM by off-chip mobility shift assay relative to control
Mus musculus = assay: Unbound plasma concentration in BALB/cAnNCrlCrlj mouse at 10 mg/kg, po administered via gavage after 24 hrs by non-compartmental analysis; assay type: ADME, organism-based; settings: in vivo
Method in brief: (§1)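 Mouse pharmacokinetics: compound given orally at 10 mg/kg. Unbound plasma concentration is reported as a mean value after oral dosing.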

[4] = target: Mitogen-activated protein kinase kinase kinase 9 (Homo sapiens) (UniProt P80192); assay: Inhibition of recombinant N-terminal GST-fusion protein tagged human MLK1 catalytic domain (110 to 422 residues) expressed in baculovirus expression system assessed as decrease in GST-labelled MAP2K7 phosphorylation at 200 nM by HRP-labelled anti-rabbit antibody based ELISA method relative to control
[5] = Effective permeability of compound at 5 uM after 24 hrs at pH 7.4 by LC/MS/MS based PAMPA assay; assay type: ADME; settings: read-out: Peff
BaF3 = assay: Antitumor activity against mouse BA/F3 cells expressing myc/His-tagged ETV6-FER kinase domain (452 to 821 residues) allografted in BALB/cAJcl nu/nu mouse assessed as decrease in tumor volume administered orally once per day for 4 days starting from 6 days after tumor cell implantation and measured during compound dosing; assay type: functional, cell-based
[6] = target: T2, Testis-specific serine/threonine-protein kinase 1 (Homo sapiens) (UniProt Q9BXA7); assay: Inhibition of recombinant N-terminal GST fusion protein tagged human full length TSSK1 (1 to 367 residues) expressed in baculovirus expression system assessed as decrease in fluorescence labelled GS peptide phosphorylation at 200 nM by off-chip mobility shift assay relative to control
T2 sequence (whole entry): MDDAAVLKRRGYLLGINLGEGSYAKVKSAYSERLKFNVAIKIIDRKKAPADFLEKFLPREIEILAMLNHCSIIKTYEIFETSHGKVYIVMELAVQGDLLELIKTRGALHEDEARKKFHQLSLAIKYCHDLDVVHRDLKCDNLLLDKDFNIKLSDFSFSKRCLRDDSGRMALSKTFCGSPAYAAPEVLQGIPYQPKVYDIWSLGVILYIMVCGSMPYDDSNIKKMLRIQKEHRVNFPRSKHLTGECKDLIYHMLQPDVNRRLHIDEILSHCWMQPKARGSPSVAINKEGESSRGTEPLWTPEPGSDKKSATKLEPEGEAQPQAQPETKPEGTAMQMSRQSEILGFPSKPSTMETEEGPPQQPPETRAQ

[7] = Solubility in FaSSIF; assay type: physicochemical
Method in brief: (§2)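 Solubility expressed as μg/mL, measured in pH 6.8 buffer and in FaSSIF.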

[8] = target: Mast/stem cell growth factor receptor Kit (Homo sapiens) (UniProt P10721); assay: Inhibition of recombinant N-terminal GST-fusion protein tagged human KIT cytoplasmic domain (544 to 976 residues) expressed in baculovirus expression system assessed as decrease in fluorescence labelled Srctide phosphorylation at 200 nM by off-chip mobility shift assay relative to control
[9] = AUC in BALB/cAnNCrlCrlj mouse at 10 mg/kg, po administered via gavage after 24 hrs; assay type: ADME, organism-based; set-up: time < 24 hr, dose 10 mg/kg, route oral; settings: in vivo; method in brief: as §1
[10] = Protein binding in BALB/c mouse serum at 10 ug/mL incubated for 4 hrs under shaking condition by LC/MS/MS analysis; assay type: ADME, cell-free; settings: read-out: PPB
Method in brief: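 Binding determined using serum samples from BALB/c mice.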

[11] = target: Tyrosine-protein kinase Fes/Fps (Homo sapiens) (UniProt P07332); assay: Inhibition of recombinant N-terminal GST fusion protein tagged human full length FES (1 to 413/416 to 822 residues) expressed in baculovirus expression system assessed as decrease in fluorescence labelled Srctide phosphorylation at 200 nM by off-chip mobility shift assay relative to control
[12] = target: ALK tyrosine kinase receptor (Homo sapiens) (UniProt Q9UM73); assay: Inhibition of recombinant N-terminal GST-fusion protein tagged human ALK cytoplasmic domain (1058 to 1620 residues) expressed in baculovirus expression system assessed as decrease in fluorescence labelled Srctide phosphorylation at 200 nM by off-chip mobility shift assay relative to control
[13] = Oral bioavailability in BALB/cAnNCrlCrlj mouse at 10 mg/kg administered via gavage after 24 hrs; assay type: ADME, organism-based; settings: in vivo; method in brief: as §1
[14] = target: Tyrosine-protein kinase SYK (Homo sapiens) (UniProt P43405); assay: Inhibition of recombinant N-terminal GST-fusion protein tagged human full length SYK (1 to 635 residues) expressed in baculovirus expression system assessed as decrease in fluorescence labelled Blk/Lyntide phosphorylation at 200 nM by off-chip mobility shift assay relative to control
[15] = target: High affinity nerve growth factor receptor (Homo sapiens) (UniProt P04629); assay: Inhibition of recombinant N-terminal GST-fusion protein tagged human TRKA cytoplasmic domain (436 to 790 residues) expressed in baculovirus expression system assessed as decrease in fluorescence labelled CSKtide phosphorylation at 200 nM by off-chip mobility shift assay relative to control
[16] = target: Macrophage colony-stimulating factor 1 receptor (Homo sapiens) (UniProt P07333); assay: Inhibition of recombinant N-terminal GST-fusion protein tagged human FMS cytoplasmic domain (538 to 972 residues) expressed in baculovirus expression system assessed as decrease in fluorescence labelled Srctide phosphorylation at 200 nM by off-chip mobility shift assay relative to control
[17] = target: Mitogen-activated protein kinase kinase kinase kinase 4 (Homo sapiens) (UniProt O95819); assay: Inhibition of recombinant N-terminal GST-fusion protein tagged human HGK catalytic domain (1 to 328 residues) expressed in baculovirus expression system assessed as decrease in fluorescence labelled Moesin-derived phosphorylation at 200 nM by off-chip mobility shift assay relative to control
[18] = target: Protein-tyrosine kinase 2-beta (Homo sapiens) (UniProt Q14289); assay: Inhibition of recombinant N-terminal GST-fusion protein tagged human full length PYK2 (1 to 967 residues) expressed in baculovirus expression system assessed as decrease in fluorescence labelled Blk/Lyntide phosphorylation at 200 nM by off-chip mobility shift assay relative to control
[19] = Toxicity in BALB/cAJcl nu/nu mouse allografted with mouse BA/F3 cells expressing myc/His-tagged ETV6-FER kinase domain (452 to 821 residues) assessed as change in body weight loss at 12.5 to 100 mg/kg, po administered once per day for 4 days starting from 6 days after tumor cell implantation and measured during compound dosing; assay type: organism-based; settings: in vivo
[20] = Solubility in buffer at pH 6.8; assay type: physicochemical; method in brief: as §2
[21] = target: T3, Interleukin-1 receptor-associated kinase 4 (Homo sapiens) (UniProt Q9NWZ3); assay: Inhibition of recombinant N-terminal GST-fusion protein tagged human full length IRAK4 (1 to 460 residues) expressed in baculovirus expression system assessed as decrease in fluorescence labelled IRAK1 phosphorylation at 200 nM by off-chip mobility shift assay relative to control
T3 sequence (whole entry): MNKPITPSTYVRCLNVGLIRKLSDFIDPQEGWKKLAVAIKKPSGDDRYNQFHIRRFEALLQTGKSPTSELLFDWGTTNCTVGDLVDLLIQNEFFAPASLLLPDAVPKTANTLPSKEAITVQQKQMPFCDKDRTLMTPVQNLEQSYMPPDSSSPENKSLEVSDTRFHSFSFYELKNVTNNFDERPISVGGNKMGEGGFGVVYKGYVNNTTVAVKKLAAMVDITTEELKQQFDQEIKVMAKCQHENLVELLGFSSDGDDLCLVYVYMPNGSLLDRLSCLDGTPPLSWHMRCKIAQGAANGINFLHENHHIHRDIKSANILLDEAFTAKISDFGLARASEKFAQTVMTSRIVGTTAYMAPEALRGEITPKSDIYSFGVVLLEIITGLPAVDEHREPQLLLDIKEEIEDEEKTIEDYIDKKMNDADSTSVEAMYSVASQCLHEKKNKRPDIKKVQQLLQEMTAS

[22] = target: Serine/threonine-protein kinase Chk2 (Homo sapiens) (UniProt O96017); assay: Inhibition of recombinant N-terminal GST-fusion protein tagged human full length CHK2 (1 to 543 residues) expressed in baculovirus expression system assessed as decrease in fluorescence labelled CHKtide phosphorylation at 200 nM by off-chip mobility shift assay relative to control
[23] = target: Receptor-type tyrosine-protein kinase FLT3 (Homo sapiens) (UniProt P36888); assay: Inhibition of recombinant N-terminal GST-fusion protein tagged human FLT3 cytoplasmic domain (564 to 993 residues) expressed in baculovirus expression system assessed as decrease in fluorescence labelled Srctide phosphorylation at 200 nM by off-chip mobility shift assay relative to control
[24] = target: T1, Tyrosine-protein kinase Fer
Target sequence in this assay (P16591 whole entry, looked up, the tested form may be a part): as the sequence (P16591 whole entry, the tested form may be a part) above

[25] = Cmax in BALB/cAnNCrlCrlj mouse at 10 mg/kg, po administered via gavage after 24 hrs; assay type: ADME, organism-based; set-up: dose 10 mg/kg, route oral; settings: in vivo; method in brief: as §1
[26] = Metabolic stability in mouse liver microsomes assessed as parent compound remaining at 1 uM after 30 mins relative to control; assay type: ADME, Microsome; settings: read-out: Stability
Method in brief: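 Test compound at 1.0 μM incubated 30 min with mouse liver microsomes (1.0 mg/mL protein). The fraction of parent remaining is reported.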

[27] = target: Proto-oncogene tyrosine-protein kinase ROS (Homo sapiens) (UniProt P08922); assay: Inhibition of recombinant N-terminal GST-fusion protein tagged human ROS1 cytoplasmic domain (1883 to 2347 residues) expressed in baculovirus expression system assessed as decrease in fluorescence labelled IRS1 phosphorylation at 200 nM by off-chip mobility shift assay relative to control
[28] = target: T1, Tyrosine-protein kinase Fer; assay: Inhibition of recombinant N-terminal GST-tagged human full length FER (1 to 822 residues) expressed in baculovirus expression system decrease in fluorescence labelled Srctide phosphorylation at 200 nM by off-chip mobility shift assay relative to control
Target sequence in this assay (P16591 whole entry, looked up, the tested form may be a part): as the sequence (P16591 whole entry, the tested form may be a part) above

[29] = Total plasma clearance in BALB/cAnNCrlCrlj mouse at 1 mg/kg, iv after 24 hrs; assay type: ADME, organism-based
Method in brief: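 Clearance measured after a single intravenous dose of 1 mg/kg in mice.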

High affinity nerve growth factor receptor (Homo sapiens), sequence (P04629 33-796 limits assumed): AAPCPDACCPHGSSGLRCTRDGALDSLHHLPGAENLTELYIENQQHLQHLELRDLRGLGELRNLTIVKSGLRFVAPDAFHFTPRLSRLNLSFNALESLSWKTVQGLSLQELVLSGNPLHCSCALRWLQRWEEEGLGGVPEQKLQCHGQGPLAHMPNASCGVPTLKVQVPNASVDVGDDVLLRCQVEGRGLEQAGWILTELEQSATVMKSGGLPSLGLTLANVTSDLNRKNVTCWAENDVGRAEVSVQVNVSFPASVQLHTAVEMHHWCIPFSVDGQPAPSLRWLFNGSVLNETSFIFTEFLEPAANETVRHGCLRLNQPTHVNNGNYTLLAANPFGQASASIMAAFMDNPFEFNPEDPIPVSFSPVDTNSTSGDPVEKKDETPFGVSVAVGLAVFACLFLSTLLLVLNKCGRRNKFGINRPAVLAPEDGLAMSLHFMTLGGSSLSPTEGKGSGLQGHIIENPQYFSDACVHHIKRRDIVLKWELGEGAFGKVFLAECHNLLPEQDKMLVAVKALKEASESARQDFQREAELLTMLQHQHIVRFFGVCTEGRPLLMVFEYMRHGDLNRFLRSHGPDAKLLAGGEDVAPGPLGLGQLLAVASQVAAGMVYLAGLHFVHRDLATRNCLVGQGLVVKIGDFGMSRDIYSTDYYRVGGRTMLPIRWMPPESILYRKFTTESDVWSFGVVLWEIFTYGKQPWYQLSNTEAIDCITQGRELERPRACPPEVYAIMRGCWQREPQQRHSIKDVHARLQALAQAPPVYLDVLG
Mast/stem cell growth factor receptor Kit (Homo sapiens), sequence (P10721 whole entry, the tested form may be a part): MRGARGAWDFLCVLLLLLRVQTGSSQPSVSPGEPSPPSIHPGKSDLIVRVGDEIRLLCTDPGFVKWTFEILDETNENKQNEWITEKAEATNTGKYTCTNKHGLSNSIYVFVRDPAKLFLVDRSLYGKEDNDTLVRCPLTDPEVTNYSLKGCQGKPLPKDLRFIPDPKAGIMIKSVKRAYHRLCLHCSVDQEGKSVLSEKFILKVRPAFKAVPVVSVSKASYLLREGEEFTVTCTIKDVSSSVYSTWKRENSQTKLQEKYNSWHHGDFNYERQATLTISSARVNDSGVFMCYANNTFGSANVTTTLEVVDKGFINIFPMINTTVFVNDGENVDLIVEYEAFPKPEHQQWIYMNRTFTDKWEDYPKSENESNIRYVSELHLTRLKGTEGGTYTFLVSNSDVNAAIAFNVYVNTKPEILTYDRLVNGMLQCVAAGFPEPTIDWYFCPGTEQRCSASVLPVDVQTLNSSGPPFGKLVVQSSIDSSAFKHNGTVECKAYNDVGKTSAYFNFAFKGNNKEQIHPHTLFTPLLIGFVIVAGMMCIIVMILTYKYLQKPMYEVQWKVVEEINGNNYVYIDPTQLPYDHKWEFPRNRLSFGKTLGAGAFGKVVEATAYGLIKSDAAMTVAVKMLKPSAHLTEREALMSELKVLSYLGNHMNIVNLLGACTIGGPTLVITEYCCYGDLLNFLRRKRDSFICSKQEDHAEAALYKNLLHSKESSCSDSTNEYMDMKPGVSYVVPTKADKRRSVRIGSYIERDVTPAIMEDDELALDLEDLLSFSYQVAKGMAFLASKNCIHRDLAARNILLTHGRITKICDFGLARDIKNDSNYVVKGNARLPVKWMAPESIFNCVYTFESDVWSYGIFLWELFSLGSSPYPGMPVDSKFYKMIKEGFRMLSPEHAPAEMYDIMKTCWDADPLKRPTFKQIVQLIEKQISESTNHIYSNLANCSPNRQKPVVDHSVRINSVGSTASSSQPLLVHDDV
Mitogen-activated protein kinase kinase kinase 9 (Homo sapiens), sequence (P80192 whole entry, looked up, the tested form may be a part): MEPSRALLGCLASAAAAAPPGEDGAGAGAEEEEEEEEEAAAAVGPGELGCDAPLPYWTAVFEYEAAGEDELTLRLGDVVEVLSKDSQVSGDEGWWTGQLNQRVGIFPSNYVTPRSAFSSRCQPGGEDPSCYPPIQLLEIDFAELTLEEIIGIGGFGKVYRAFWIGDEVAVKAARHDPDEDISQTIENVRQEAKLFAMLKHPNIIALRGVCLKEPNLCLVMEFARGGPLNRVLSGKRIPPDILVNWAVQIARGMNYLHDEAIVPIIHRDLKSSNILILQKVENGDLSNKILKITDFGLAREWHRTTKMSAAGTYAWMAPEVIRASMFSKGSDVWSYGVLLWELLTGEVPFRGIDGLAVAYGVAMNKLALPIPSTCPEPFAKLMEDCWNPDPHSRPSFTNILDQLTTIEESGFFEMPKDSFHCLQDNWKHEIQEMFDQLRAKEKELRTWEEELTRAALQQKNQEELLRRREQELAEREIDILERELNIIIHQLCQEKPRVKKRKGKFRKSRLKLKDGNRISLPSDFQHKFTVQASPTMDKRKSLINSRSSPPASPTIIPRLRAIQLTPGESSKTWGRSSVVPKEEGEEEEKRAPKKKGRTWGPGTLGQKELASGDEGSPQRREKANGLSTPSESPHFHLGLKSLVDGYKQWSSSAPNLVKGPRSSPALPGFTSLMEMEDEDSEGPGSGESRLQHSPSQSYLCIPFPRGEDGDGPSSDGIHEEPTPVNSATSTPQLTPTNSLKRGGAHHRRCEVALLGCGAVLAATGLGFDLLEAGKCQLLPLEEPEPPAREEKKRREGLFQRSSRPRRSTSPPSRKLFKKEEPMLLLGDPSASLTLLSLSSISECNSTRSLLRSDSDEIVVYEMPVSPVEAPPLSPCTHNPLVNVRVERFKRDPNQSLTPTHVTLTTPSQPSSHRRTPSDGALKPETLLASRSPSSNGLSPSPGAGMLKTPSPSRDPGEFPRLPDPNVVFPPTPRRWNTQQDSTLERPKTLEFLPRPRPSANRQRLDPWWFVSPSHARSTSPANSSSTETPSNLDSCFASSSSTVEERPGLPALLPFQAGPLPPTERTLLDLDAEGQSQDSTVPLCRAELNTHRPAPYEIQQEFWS
Serine/threonine-protein kinase Chk2 (Homo sapiens), sequence (O96017 whole entry, the tested form may be a part): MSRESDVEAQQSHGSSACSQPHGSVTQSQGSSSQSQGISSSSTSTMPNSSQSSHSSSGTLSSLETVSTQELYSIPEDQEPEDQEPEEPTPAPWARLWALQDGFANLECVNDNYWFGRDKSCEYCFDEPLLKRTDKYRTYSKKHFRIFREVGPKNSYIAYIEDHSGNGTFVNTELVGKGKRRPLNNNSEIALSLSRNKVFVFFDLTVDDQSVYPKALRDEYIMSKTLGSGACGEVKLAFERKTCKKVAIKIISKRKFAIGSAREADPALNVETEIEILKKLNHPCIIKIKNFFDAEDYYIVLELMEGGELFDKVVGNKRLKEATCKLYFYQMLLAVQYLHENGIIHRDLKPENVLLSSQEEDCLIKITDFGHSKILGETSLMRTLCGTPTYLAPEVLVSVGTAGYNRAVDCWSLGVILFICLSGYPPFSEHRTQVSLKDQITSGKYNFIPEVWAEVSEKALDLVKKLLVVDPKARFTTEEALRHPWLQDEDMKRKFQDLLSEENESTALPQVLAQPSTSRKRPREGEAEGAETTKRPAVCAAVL

## N#Cc1cc(C(N)=O)c(N)nc1N[C@@H]1CCCC[C@@H]1N
[1]
  IC50: > 4 µM

## Cc1cccc(Nc2nc(NC3CCCCC3N)c(Cl)c3cn[nH]c(=O)c23)c1 (racemic)
[2]
  GI50 at 72 h: 1.5 µM

## Cc1cccc(Nc2nc(NC3CCCCC3N)cc3c2C(=O)NCC3)c1 (racemic)
[2]
  GI50 at 72 h: 4.3 µM

## Cc1cccc(Nc2nc(N[C@@H]3CCCC[C@@H]3N)c(C#N)c3cn[nH]c(=O)c23)c1
[3]
  inhibition: > 90%
Mus musculus
  Cp(f): 3.1 nM
[4]
  inhibition: > 90%
[5]
  Papp at 24 h, 5 µM: > 50 ×10⁻⁶ cm/s
BaF3
  Activity: Dose-dependent effect
[6]
  inhibition: > 90%
[7]
  solubility: 2.1 µg/mL (≈ 5.39 µM)
[2]
  GI50 at 72 h: 0.22 µM
[8]
  inhibition: > 90%
[9]
  AUC at 24 h: 4800 ng·h/mL
[10]
  fraction unbound at 4 h, 10 ug/mL: 0.01
[11]
  inhibition: > 90%
[12]
  inhibition: > 90%
[13]
  bioavailability: 34%
[14]
  inhibition: > 90%
[15]
  inhibition: > 90%
[16]
  inhibition: > 90%
[17]
  inhibition: > 90%
[18]
  inhibition: > 90%
[19]
  Activity: Non-Toxic
[20]
  solubility: 0.9 µg/mL (≈ 2.31 µM)
[21]
  inhibition: > 90%
[1]
  IC50: 0.00049 µM
[22]
  inhibition: > 90%
[23]
  inhibition: > 90%
[24]
  GI50: 0.0019 µM
[25]
  Cmax: 360 ng/mL
[26]
  remaining at 0.5 h, 1 µM: 96%
[27]
  inhibition: > 90%
[28]
  inhibition: > 90%
[29]
  clearance: 12 mL/min/kg

## Cc1cccc(Nc2ccc(C#N)c(N[C@@H]3CCCC[C@@H]3N)n2)c1
[1]
  IC50: > 4 µM

## Cc1cccc(Nc2nc(NC3CCCCC3N)cc3cc[nH]c(=O)c23)c1 (racemic)
[2]
  GI50 at 72 h: 1.92 µM

## N#Cc1cc2c(N)nn(Cc3ccccc3)c2nc1NC1CCCCC1N (racemic)
[2]
  GI50 at 72 h: > 5 µM
[1]
  IC50: > 4 µM
[24]
  GI50: > 4 µM

## Cc1cccc(Cc2nc(N[C@@H]3CCCC[C@@H]3N)c(C#N)cc2C(N)=O)c1
[1]
  IC50: > 4 µM

## Cc1cccc(Nc2nc(NC3CCCCC3N)cc3cn[nH]c(=O)c23)c1 (racemic)
[2]
  GI50 at 72 h: 1.5 µM

## Cc1cccc(-n2c(=O)[nH]c3cc(C#N)c(N[C@@H]4CCCC[C@@H]4N)nc32)c1
[1]
  IC50: > 1.3 µM

## Cc1cccc(Nc2nc(N[C@@H]3CCCC[C@@H]3N)c(C#N)cc2C(N)=O)c1
[5]
  Papp at 24 h, 5 µM: 16 ×10⁻⁶ cm/s
[7]
  solubility: 49 µg/mL (≈ 134 µM)
[9]
  AUC at 24 h: 2400 ng·h/mL
[10]
  fraction unbound at 4 h, 10 ug/mL: 0.01
[13]
  bioavailability: 17%
[20]
  solubility: 35 µg/mL (≈ 96 µM)
[25]
  Cmax: 420 ng/mL
[26]
  remaining at 0.5 h, 1 µM: 100%
[29]
  clearance: 12 mL/min/kg
